Results taken from ChEMBL document CHEMBL2169742, “Design, synthesis, and biological evaluation of novel transrepression-selective liver X receptor (LXR) ligands with 5,11-dihydro-5-methyl-11-methylene-6H-dibenz[b,e]azepin-6-one skeleton” (J Med Chem, 2012).
Calls of active or inactive are those of the source. The rule behind the calls is not given here.

Tests used:
[1] = molecular target: T1, Oxysterols receptor LXR-alpha (Homo sapiens, UniProt Q13133); assay: Transactivational agonist activity at human LXRalpha transfected in HEK293 cells coexpressing CMX-Gal4N-DRIP205 assessed as DRIP205 recruitment at 10 uM after 16 hrs by mammalian two-hybrid assay; format: cell-based; conditions: hek293, 16 h
T1 sequence (Q13133 whole entry): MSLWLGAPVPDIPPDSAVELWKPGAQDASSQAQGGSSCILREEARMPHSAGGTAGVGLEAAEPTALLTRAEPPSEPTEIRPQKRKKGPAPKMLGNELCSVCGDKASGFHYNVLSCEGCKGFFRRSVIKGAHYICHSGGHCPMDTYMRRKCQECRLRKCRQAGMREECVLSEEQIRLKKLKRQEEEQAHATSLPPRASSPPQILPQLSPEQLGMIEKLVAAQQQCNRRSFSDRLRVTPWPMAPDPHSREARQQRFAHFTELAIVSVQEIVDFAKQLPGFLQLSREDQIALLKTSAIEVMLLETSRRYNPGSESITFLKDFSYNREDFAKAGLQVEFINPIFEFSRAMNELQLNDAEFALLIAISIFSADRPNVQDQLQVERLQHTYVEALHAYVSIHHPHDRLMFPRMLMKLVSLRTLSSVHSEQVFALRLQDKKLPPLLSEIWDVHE
Outline: (§1)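 Mammalian two-hybrid in HEK293 cells by calcium phosphate cotransfection: CMX-VP16N-hLXRα, Gal4N-fused SRC1, DRIP205, NCoR or SMRT (15 ng), tk-MH100×4-luc (50 ng) and CMX-β-gal (10 ng). Compound or DMSO added 8 h after transfection for 16 h. Luciferase was normalized to β-galactosidase, in triplicate.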

[2] = molecular target: T2, Oxysterols receptor LXR-alpha (Homo sapiens) (UniProt Q13133); assay: Transactivational antagonist activity at human LXRalpha transfected in HEK293 cells coexpressing CMX-Gal4N-SMRT assessed as SMRT recruitment after 16 hrs by reporter gene assay; format: functional, cell-based; outline: as §1
T2 sequence (whole entry): T1 sequence (Q13133 whole entry)

[3] = molecular target: T2, Oxysterols receptor LXR-alpha (Homo sapiens); assay: Transactivational antagonist activity at human LXRalpha transfected in HEK293 cells coexpressing CMX-Gal4N-NCoR assessed as NCoR recruitment after 16 hrs by reporter gene assay; format: functional, cell-based; outline: as §1
[4] = molecular target: T1, Oxysterols receptor LXR-alpha; assay: Transactivational antagonist activity at human LXRalpha transfected in HEK293 cells expressing CMX-Gal4N assessed as inhibition of T1317-induced luciferase activity after 16 hrs by reporter gene assay; format: functional, cell-based
[5] = molecular target: T3, Oxysterols receptor LXR-beta (Homo sapiens, UniProt P55055); assay: Transactivational antagonist activity at human LXRbeta transfected in HEK293 cells expressing CMX-Gal4N assessed as inhibition of T1317-induced luciferase activity after 16 hrs by reporter gene assay; format: functional, cell-based
T3 sequence (P55055 whole entry): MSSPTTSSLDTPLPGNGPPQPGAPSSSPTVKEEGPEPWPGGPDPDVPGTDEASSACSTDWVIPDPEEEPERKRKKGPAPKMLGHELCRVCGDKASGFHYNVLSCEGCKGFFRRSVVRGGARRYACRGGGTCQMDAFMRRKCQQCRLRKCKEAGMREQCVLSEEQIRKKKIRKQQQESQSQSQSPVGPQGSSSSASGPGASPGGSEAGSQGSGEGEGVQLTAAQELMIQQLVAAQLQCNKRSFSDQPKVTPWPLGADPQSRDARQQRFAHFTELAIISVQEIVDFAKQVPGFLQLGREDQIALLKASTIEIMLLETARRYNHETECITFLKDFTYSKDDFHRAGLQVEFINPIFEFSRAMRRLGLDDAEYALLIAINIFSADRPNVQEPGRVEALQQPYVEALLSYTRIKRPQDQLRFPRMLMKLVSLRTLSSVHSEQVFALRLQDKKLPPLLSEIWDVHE

[6] = molecular target: T3, Oxysterols receptor LXR-beta; assay: Transactivational agonist activity at human LXRbeta transfected in HEK293 cells expressing CMX-Gal4N assessed as luciferase activity at 30 uM after 16 hrs by reporter gene assay; format: cell-based; conditions: hek293, 16 h
[7] = molecular target: T1, Oxysterols receptor LXR-alpha; assay: Transactivational agonist activity at human LXRalpha transfected in HEK293 cells coexpressing CMX-Gal4N-SRC1 assessed as SRC1 recruitment at 10 uM after 16 hrs by mammalian two-hybrid assay; format: cell-based; conditions: hek293, 16 h; outline: as §1
[8] = tested on: Peritoneal macrophage cell; assay: Inhibition of LPS-induced IL-6 production in LXRalpha,LXRbeta-deficient C57BL/6J mouse peritoneal macrophages at 10 uM incubated for 6 hrs prior to LPS-challenge measured after 18 hrs by ELISA; format: functional, cell-based
Outline: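 Thioglycollate-elicited peritoneal macrophages came from 8–10-week LXRα/β-null mice on C57BL/6J background, harvested 4 days post-injection. They were adhered, rested 24 h and plated at 2 × 10⁵/well, then pretreated with compound 6 h before LPS 10 ng/mL. Supernatant mIL-6 was measured by ELISA after 18 h; means ± SE of ≥3 independent measurements, ANOVA.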

[9] = molecular target: T1, Oxysterols receptor LXR-alpha; assay: Transactivational agonist activity at human LXRalpha transfected in HEK293 cells expressing CMX-Gal4N assessed as luciferase activity at 30 uM after 16 hrs by reporter gene assay; format: cell-based; conditions: hek293, 16 h
[10] = molecular target: Liver X receptor (Homo sapiens) (UniProt Q13133+P55055); assay: Transrepressional activity at LXR in human TPA-activated THP1 cells assessed as inhibition of LPS-induced IL6 production at 30 uM incubated for 6 hrs prior to LPS-challenge measured after 18 hrs by ELISA; format: cell-based; conditions: THP-1
Outline: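 THP-1 cells were differentiated with 10 nM TPA for 48 h, then replated at 3 × 10⁴/well. They were pretreated with sample for 6 h before LPS (100 ng/mL). Supernatant IL-6 was measured by ELISA after 18 h.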

[11] = molecular target: T1, Oxysterols receptor LXR-alpha; assay: Transactivational agonist activity at human LXRalpha transfected in HEK293 cells expressing CMX-Gal4N assessed as luciferase activity after 16 hrs by reporter gene assay relative to N-(4-(1,1,1,3,3,3-hexafluoro-2-hydroxypropan-2-yl)phenyl)-N-methylbenzamide; format: cell-based; conditions: read-out: Efficacy
[12] = molecular target: T1, Oxysterols receptor LXR-alpha; assay: Transactivational agonist activity at human LXRalpha transfected in HEK293 cells expressing CMX-Gal4N assessed as luciferase activity after 16 hrs by reporter gene assay; format: cell-based
[13] = molecular target: T3, Oxysterols receptor LXR-beta; assay: Transactivational agonist activity at human LXRbeta transfected in HEK293 cells expressing CMX-Gal4N assessed as luciferase activity after 16 hrs by reporter gene assay relative to N-(4-(1,1,1,3,3,3-hexafluoro-2-hydroxypropan-2-yl)phenyl)-N-methylbenzamide; format: cell-based; conditions: read-out: Efficacy
[14] = molecular target: T3, Oxysterols receptor LXR-beta; assay: Transactivational agonist activity at human LXRbeta transfected in HEK293 cells expressing CMX-Gal4N assessed as luciferase activity after 16 hrs by reporter gene assay; format: cell-based
Outline: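 Gal4-hLXRα or Gal4-hLXRβ chimera (15 ng) cotransfected with tk-MH100×4-luc reporter (50 ng) and CMX-β-gal (10 ng) into HEK293 cells by calcium phosphate. Luciferase was normalized to β-gal, in triplicate.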

| Structure (SMILES) | IC50 [4] | IC50 [5] | Activity [6] | Activity [9] | other results |
| --- | --- | --- | --- | --- | --- |
| C=C1c2ccccc2C(=O)N(C)c2ccc(C(C)(C)C)cc21 | 5.4 µM | > 10 µM | Not Active | Not Active | Activity [1]: Toxic; Activity [2]: Dose-dependent effect; Activity [3]: Dose-dependent effect; Activity [7]: Toxic; inhibition [8]: inactive |
| C=C1c2ccc(-c3cccc(C(=O)O)c3)cc2C(=O)N(C)c2ccc(CC)cc21 | > 30 µM | > 30 µM | Not Active | Not Active | inhibition [10]: inactive |
| CN(C(=O)c1ccccc1)c1ccc(C(O)(C(F)(F)F)C(F)(F)F)cc1 |  |  |  |  | Emax [11]: 100%; EC50 [12]: 0.63 µM; Emax [13]: 100%; EC50 [14]: 0.18 µM |
| C=C1c2ccc(-c3ccc(C(=O)O)cc3)cc2C(=O)N(C)c2ccc(CC)cc21 | 1.3 µM | 9.5 µM | Not Active | Not Active | inhibition [10]: inactive |
| CN1C(=O)c2ccccc2Oc2cc(C(O)(C(F)(F)F)C(F)(F)F)ccc21 |  |  |  |  | Emax [11]: 12%; EC50 [12]: 4.2 µM; Emax [13]: 49%; EC50 [14]: 2.7 µM |

Now from value to molecule, other results behind:

| IC50 [4] | IC50 [5] | Activity [6] | Activity [9] | Structure (SMILES) | other results |
| --- | --- | --- | --- | --- | --- |
| > 10 µM | > 10 µM | Not Active | Not Active | C=C1c2ccccc2C(=O)N(C)c2ccc(CO)cc21 |  |
| 1.7 µM | > 10 µM | Not Active | Not Active | C=C1c2ccccc2C(=O)N(C)c2ccc(C(C)C)cc21 |  |
| 14 µM | 26 µM | Not Active | Not Active | C=C1c2ccccc2C(=O)N(C)c2ccc(C(=O)O)cc21 |  |
| 19 µM | 27 µM | Not Active | Not Active | C=C1c2ccccc2C(=O)N(C)c2ccc(N)cc21 |  |
| 6.1 µM | 13 µM | Not Active | Not Active | [CH2-]c1c2ccccc2c(=O)[n+](C)c2ccc([N+](=O)[O-])cc12 |  |
